tested on: Cavia porcellus; test: In vivo antagonistic activity against leukotriene D4 (LTD4) in guinea pig lung; format: functional; details: read-out: ID50 (the source's name)
Outline: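 Drug in propylene glycol given iv 10 min before LTD4 400 ng/kg iv; controls received solvent. Lung overflow volume read at 5 min; ID50 by inverse prediction, common-slope parallel line assay, 3-fold doses, 2–6 animals/dose.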

| SMILES | ED50 [mg/kg] |
| --- | --- |
| CCCc1c(OCC(O)COc2ccc3c(=O)cc(C(=O)[O-])oc3c2CCC)ccc(C(C)=O)c1O.[Na+] (stereo not given) [FPL-55712 SODIUM SALT] | 0.153 |
| CCCc1c(OCC(O)COc2cccc(NC(=O)C(=O)OCC(C)(C)C)c2C#N)ccc(C(C)=O)c1O (stereo not given) | 0.461 |
| CCCc1c(NC(=O)C(=O)OCC)cccc1OCC(O)COc1ccc(C(C)=O)c(O)c1CCC (stereo not given) | 2.6 |
| CCCc1c(OCC(O)COc2cccc(NC(=O)C(=O)O)c2C#N)ccc(C(C)=O)c1O (stereo not given) | 1.8 |
| CCCc1c(OCCCOc2cccc(NC(=O)C(=O)OCC)c2)ccc(C(C)=O)c1O | 1.09 |
| CCCc1c(OCCCOc2cccc(NC(=O)CCC(=O)OCC)c2C#N)ccc(C(C)=O)c1O | 1.77 |
| CCCc1c(OCC(O)COc2cccc(NC(=O)C(=O)OCC)c2C#N)ccc(C(C)=O)c1O (stereo not given) | 0.113 |
| CCCc1c(OCC(O)COc2cccc(NC(=O)CC(=O)OCC)c2C#N)ccc(C(C)=O)c1O (stereo not given) | 0.64 |
| CCCc1c(OCCCOc2cccc(NC(=O)C(=O)OCC)c2C#N)ccc(C(C)=O)c1O | 0.342 |
| CCCc1c(OCCCOc2cccc(NC(=O)CCC(=O)OCC)c2)ccc(C(C)=O)c1O | 1.28 |
